Bioassay records as filed in PubChem BioAssay.
CSN inh: CSN deneddylation inhibition | 360,000 tested, 0.38% active | AID 651999 | Q92905 | Purified CSN, SCF-Nedd8-OG deneddylation, fluorescence polarization | inhibition, % at 12.5 µM;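 active = pattern-corrected inhibition above about 35%, with an unprinted fluorescence ratio check between 0.5 and 1.5, limit read from the data, passing the limit was not always enough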
Target sequence (Q92905 whole entry, looked up, one chain of several): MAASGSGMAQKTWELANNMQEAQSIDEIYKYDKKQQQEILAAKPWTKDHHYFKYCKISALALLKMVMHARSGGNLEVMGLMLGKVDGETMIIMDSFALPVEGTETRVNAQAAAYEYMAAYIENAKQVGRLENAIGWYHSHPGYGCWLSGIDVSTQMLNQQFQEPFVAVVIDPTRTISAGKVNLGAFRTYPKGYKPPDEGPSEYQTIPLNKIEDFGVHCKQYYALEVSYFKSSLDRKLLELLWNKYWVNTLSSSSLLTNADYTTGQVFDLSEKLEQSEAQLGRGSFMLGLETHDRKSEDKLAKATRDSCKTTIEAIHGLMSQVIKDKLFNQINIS
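Detection – fluorescence polarization · System – HEK293T-derived human Csn5 enzyme · Controls – substrate-only high control, full reaction low control · Timing – 90 min, room temperature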
SKN-1 block: inhibitors of C. elegans SKN-1. C. elegans VP596 Pgst-4::GFP/RFP ratio, acrylamide-induced, 24 h. inhibition, % at 21.8 µM. 360,000 tested, 0.49% active;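 active = interference check ratio from 0.5 to 1.5 plus GFP to RFP signal ratio inhibition reaching or exceeding a fixed threshold, cut at about 30% in these data, passing the limit was not always enough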
SUMO1-SIM PPI: SUMO1-SIM interaction modulation. SUMO1 binding to a labelled peptide, TR-FRET, 1 h. inhibition, % at 20 µM. 360,000 tested, 0.33% active; in the data active = inhibition above about 37%
Target sequence (P63165 whole entry, looked up): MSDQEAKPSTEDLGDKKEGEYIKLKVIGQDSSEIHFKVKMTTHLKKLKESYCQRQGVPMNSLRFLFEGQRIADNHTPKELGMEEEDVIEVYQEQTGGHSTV
Rpn11 inh: Rpn11 (human) deubiquitinase inhibition. 360,000 tested, 0.59% active. AID 588493. inhibition, % at 20 µM. human 26S proteasome, Ub4-pepOG fluorescence polarization; 20S core pre-blocked with epoxomicin;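 active = inhibition at 20 µM, scaled to each plate's controls, above about 33%, limit read from the data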
MT1-MMP act inh: MT1-MMP (human) activation inhibition | P50281 | HT1080 RFP-PRO-GFP cells, GFP/RFP ratio fluorescence, overnight; percent of plate control window, DMSO zero | AID 651647 | 360,000 tested, 0.061% active | GFP/RFP ratio change, % at 20 µM;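 active = GFP/RFP ratio change of at least 30% with cell ATP level not reduced by more than half and red fluorescence within 50% of control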
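Assay system – RFP-PRO-GFP reporter HT1080 cells · Compound dosing – single dose of 20 µM compound, 1% DMSO final · Incubation – overnight compound exposure at 37 °C · Measure – GFP/RFP fluorescence ratio · Benchmarks – DMSO wells and RFP-L50D-GFP cells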
DNMT1 inh: inhibitors of human DNMT1 | P26358 | DNMT1 molecular beacon, Hinp1I cleavage, fluorescence | inhibition (reported as % activation of signal), % at 10 µM | 360,000 tested, 0.83% active | AID 588458; in the data active = inhibition above about 50%
A number is an active result; i = inactive; nt = not tested or not shown. Compounds with a hit are over-represented: about 2.3% of the library has one in this group of screens.

SMILES	CSN inh	SKN-1 block	SUMO1-SIM PPI	Rpn11 inh	MT1-MMP act inh	DNMT1 inh
CCCCCN1C(=O)c2ccccc2[C@@]2(C(=O)OCC)Cc3cc(OC)ccc3[C@@H]12	i	i	i	nt	i	nt
Cc1ccc(S(=O)(=O)N2Cc3cc(-c4ccccc4)ccc3-n3nncc3C2)cc1	i	i	i	i	i	i
c1ccc2c(c1)[IH]c1ccccc1-2	i	i	i	i	i	53
CCCCNC(=O)c1c(N)n(Cc2ccc3c(c2)OCO3)c2nc3ccccc3nc12	i	i	64	i	i	i
COc1cccc(N2C(=O)NC(=O)/C(=C/c3ccc([N+](=O)[O-])s3)C2=O)c1	i	i	47	i	i	i
O=C1NCN(c2ccccc2)C12CCN(C(c1ccccc1OC(F)(F)F)c1nnnn1-c1ccc3c(c1)OCCO3)CC2 (stereo unspecified)	i	i	i	i	i	i
Nc1cc(C(=O)Nc2ccccc2F)ccc1N1CC2CC(C1)c1cccc(=O)n1C2 (stereo unspecified)	i	i	i	i	i	i
O=C(Nc1ccc(C(=O)O)cc1)Oc1ccc(N(CCCl)CCCl)cc1	i	i	i	i	i	i
O=C1NC(=O)N(CCc2ccc(F)cc2)C(=O)/C1=C/c1cccs1	i	i	i	i	i	i
O=C1NCN(c2ccccc2)C12CCN(C(c1cc3ccccc3o1)c1nnnn1C1CCCCC1)CC2 (stereo unspecified)	i	i	i	i	i	i
O=C(O)CCn1cc(C=C2C(=O)NC(=S)NC2=O)c(-c2cc3ccccc3oc2=O)n1	i	i	i	i	i	53
O=c1[nH]c2ccccc2n1C1CCN(C(CCc2ccccc2)c2nnnn2-c2ccc3c(c2)OCCO3)CC1 (stereo unspecified)	i	i	i	i	i	i
CCC(C)C1NC(=O)C(NC(=O)C(CC(C)C)N(C)C(=O)C2CCCN2C(=O)C(C)O)C(C)OC(=O)C(Cc2ccc(OC)cc2)N(C)C(=O)C2CCCN2C(=O)C(CC(C)C)NC(=O)[C@H](C)C(=O)[C@H](C(C)C)OC(=O)CC1O (stereo partly specified)	i	i	i	i	i	i
COc1ccc(OC(=O)N(C)C[C@@H]2OCc3cnnn3CCCC(=O)N([C@H](C)CO)C[C@H]2C)cc1	i	i	i	i	i	i
Nc1c(C(=O)NCc2ccco2)c2nc3ccccc3nc2n1Cc1ccccc1	i	i	i	i	i	i
CCN(CC)c1ccc(N=Cc2c(O)n(-c3ccccc3C)c(=O)[nH]c2=O)cc1	i	i	i	64	i	i
CCN(CC)c1ccc(C=C2C(=O)N(C)C(=S)N(C)C2=O)o1	i	38	i	nt	i	i
C=CCN1C(=O)/C(=C/c2ccc(N3CCOCC3)o2)C(=O)NC1=S	103	i	i	nt	i	i
CC[C@H]1CN2CCC1C[C@H]2[C@H](O)c1ccnc2ccc(OC)cc12 (stereo partly specified)	i	i	55	nt	i	i
ClCCN(CCCl)c1ccc(C=Cc2ccncn2)cc1	i	54	i	nt	i	i
COc1cccc(N2C(=O)NC(=O)/C(=C/c3ccc4c(c3)Cc3ccccc3-4)C2=O)c1	i	i	i	i	i	i
Cc1ccc(N2C(=O)/C(=C/c3ccc(CN(CCC#N)S(C)(=O)=O)o3)C(=O)NC2=S)cc1	48	i	39	i	i	110
Cc1ccccc1NC(=O)N1Cc2ccccc2-n2nncc2C1	i	i	i	i	i	i
O=C1NC(=S)NC(=O)C1=Cc1ccc2c(c1)CCN2CCCCl	i	38	76	nt	i	102
CCn1nc(-c2cccs2)nc2c(=O)n(C)c(=O)nc1-2	63	i	i	i	i	119
SMILES	CSN inh	SKN-1 block	SUMO1-SIM PPI	Rpn11 inh	MT1-MMP act inh	DNMT1 inh
CCOC(=O)c1cccc(C2=C(CNC(=O)c3ccc([N+](=O)[O-])cc3)[C@H]3CC[C@@H](C2)N3Cc2ccccc2)c1	i	i	i	i	i	i
CC(=O)N(C1=NCCCS1)c1ccc(Cl)cc1	i	i	i	i	i	i
Nc1c(C(=O)NCc2ccco2)c2nc3ccccc3nc2n1Cc1ccc(F)cc1	i	i	40	i	i	i
O=C1CC2OCC=C3CN4CCC56c7ccccc7N1C5C2C3CC46O (stereo unspecified)	i	i	i	i	i	i
CC(O)C1C=CC=CC(=O)OC2CC3OC4C5OC5(C)CCC4(COC(=O)C4OC4(C)C(O)CO1)C2(C)C31CO1 (stereo unspecified)	i	i	i	i	i	i
O=C(CN1CCOCC1)c1cccc2ccccc12	i	38	i	i	i	i
CCN(CC)c1ccc(/C=C2\C(=O)NC(=O)N(CC3CCCO3)C2=O)cc1 (stereo unspecified)	i	42	i	i	i	i
CCOC(=O)[C@]12Cc3ccccc3[C@H]1N(CCC(=O)OC)C(=O)c1ccccc12	i	i	i	nt	i	nt
COc1ccc(-n2nnnc2C(c2ccccc2OC(F)(F)F)N2CCC3(CC2)C(=O)NCN3c2ccccc2)cc1 (stereo unspecified)	i	i	i	i	i	i
O=Cc1c(C(=O)O)n(Cc2ccccc2Cl)c2ccccc12	i	i	i	i	i	i
Cc1ccnc(NC(=O)CCCc2ccc(N(CCCl)CCCl)cc2)n1	84	i	i	i	i	i
Cc1ccc(-c2nc3ccccc3c(=O)n2-c2cc(C)ccn2)cc1	i	i	i	i	i	i
CCCCCn1c(N)c(C(=O)NCCN2CCOCC2)c2nc3ccccc3nc21	i	34	i	i	i	i
COc1cc(OC)c(OC)cc1/C=C1\C(=O)NC(=O)N(Cc2ccccc2)C1=O	i	i	i	i	i	i
COCCCn1c(N)c(C(=O)NCCC(C)C)c2nc3ccccc3nc21	37	i	i	i	i	i
C[C@H]1CN([C@@H](C)CO)C(=O)CCCn2nncc2CO[C@H]1CN(C)C(=O)Oc1ccc2ccccc2c1	i	i	i	i	i	i
CC[C@H]1CN2CCC1C[C@@H]2[C@@H](O)c1ccnc2ccc(OC)cc12 (stereo partly specified)	i	i	i	i	i	i
CC(=O)OC1C(=O)OCC23CCC4(C)OC4C2OC2CC(OC(=O)C=CC=CC(=O)OCCC1C)C3(C)C21CO1 (stereo unspecified)	i	42	i	i	i	i
COC(=O)C12OCC34C(CC5C(C)=C(O)C(=O)CC5(C)C3C(O)C1O)OC(=O)C(OC(=O)/C=C(\C)C(C)C)C24 (stereo unspecified)	i	56	i	i	i	i
Cc1ccccc1-c1ccc2c(c1)CNCc1cnnn1-2	i	i	i	i	i	i
CCOc1ccc(-n2c(-c3cccs3)nc3ccccc3c2=O)cc1	i	i	i	i	i	i
CC(=O)N(C1=NCCCS1)c1ccc(F)cc1	i	39	i	i	i	i
O=C1NC(=O)N(c2ccc(F)cc2)C(=O)/C1=C/c1ccc(N2CCOCC2)cc1	i	i	i	i	i	i
